Measured values published in ChEMBL document CHEMBL3872226, “Evaluation of selected 3D virtual screening tools for the prospective identification of peroxisome proliferator-activated receptor (PPAR) γ partial agonists” (Eur J Med Chem, 2016).

Legend:
[1] = target: T1, Peroxisome proliferator-activated receptor gamma (Homo sapiens) (UniProt P37231); test: Displacement of Fluoromone from GST-tagged recombinant human PPARgamma ligand binding domain at 10 uM by LanthaScreen TR-FRET assay relative to pioglitazone
T1 sequence (whole entry): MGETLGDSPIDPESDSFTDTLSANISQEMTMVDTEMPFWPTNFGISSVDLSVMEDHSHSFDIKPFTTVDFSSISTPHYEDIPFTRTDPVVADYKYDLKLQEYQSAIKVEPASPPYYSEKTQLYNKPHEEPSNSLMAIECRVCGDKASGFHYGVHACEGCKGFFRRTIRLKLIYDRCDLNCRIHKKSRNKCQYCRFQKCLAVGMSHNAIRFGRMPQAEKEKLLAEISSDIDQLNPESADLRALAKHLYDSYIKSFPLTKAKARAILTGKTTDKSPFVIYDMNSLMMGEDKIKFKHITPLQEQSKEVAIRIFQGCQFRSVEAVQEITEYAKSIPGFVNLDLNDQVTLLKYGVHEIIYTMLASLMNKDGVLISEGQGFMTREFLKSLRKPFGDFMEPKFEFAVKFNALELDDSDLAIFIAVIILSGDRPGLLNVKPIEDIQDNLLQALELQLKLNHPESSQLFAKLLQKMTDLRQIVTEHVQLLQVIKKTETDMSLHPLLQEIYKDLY
In short: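 Recombinant GST-tagged PPARγ LBD incubated with terbium-labelled anti-GST antibody and fluorescein-labelled pan-PPAR agonist Fluoromone (5 nM), triplicates; DMSO negative control, pioglitazone and telmisartan positive controls. TR-FRET read as 520/495 nm emission ratio; compound autofluorescence subtracted as blank. Displacement expressed relative to pioglitazone.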

[2] = target: T1, Peroxisome proliferator-activated receptor gamma (Homo sapiens); test: Transactivation of GAL4-fused human PPARgamma ligand binding domain expressed in African green monkey COS7 cells at 10 uM after 42 hrs by dual luciferase reporter gene assay relative to pioglitazone; assay type: cell-based; conditions: COS-7
In short: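 COS-7 cells seeded at 10^4 cells/well in DMEM with 10% FCS, grown 24 h at 37 °C, 5% CO2. Transiently transfected in serum- and antibiotic-free medium with pGal5-TK-Luc (30 ng), pGal4-PPARγ-LBD (3 ng) and pRenilla-CMV (1 ng). Compounds or DMSO vehicle added after 4 h, triplicates; dual-luciferase read after 42 h. Activation relative to pioglitazone.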

[3] = target: T2, Peroxisome proliferator-activated receptor gamma (Homo sapiens, UniProt P37231); test: Displacement of Fluoromone from GST-tagged recombinant human PPARgamma ligand binding domain by LanthaScreen TR-FRET assay
T2 sequence (P37231 whole entry): T1 sequence (whole entry)

[4] = target: T2, Peroxisome proliferator-activated receptor gamma; test: Transactivation of GAL4-fused human PPARgamma ligand binding domain expressed in African green monkey COS7 cells after 42 hrs by dual luciferase reporter gene assay; assay type: cell-based, COS-7

SMILES | inhibition [1] | Activity [2] | further results
O=S(=O)(Nc1ccc(Oc2ccc(OC(F)(F)F)cc2)cc1)c1cc(Cl)c(Cl)cc1Cl | 45% |  | 
Cc1nn(C)c(Cl)c1S(=O)(=O)Nc1ccc(Oc2ccc(F)cc2)cc1 |  | 3% | 
Cc1c(NS(=O)(=O)c2ccc(S(=O)(=O)c3ccccc3)s2)c(=O)n(-c2ccccc2)n1C |  | 7.8% | 
O=c1n(Cc2ccc(Cl)cc2Cl)c2ccccc2n1Cc1ccc(Cl)cc1Cl |  | 9.1% | 
COc1nc(-c2ccc(OCc3ccccc3)cc2OCc2ccc(F)cc2)cc(-c2ccc(C)cc2)c1C#N |  | 9.5% | 
CC(C)(CC(=O)O)CC(=O)N1CCCN(c2nccc(C(F)(F)F)n2)CC1 |  | 9.8% | 
O=S(=O)(Nc1cc(Cc2cc(NS(=O)(=O)c3ccccc3)cc(C(F)(F)F)c2)cc(C(F)(F)F)c1)c1ccccc1 | 99% | 23.7% | EC50 [4]: 3400 nM; EC50 [3]: 600 nM
CSc1nc(Sc2nnc(-c3cc(C(F)(F)F)cc(C(F)(F)F)c3)[nH]2)cc(Sc2nnc(-c3cc(C(F)(F)F)cc(C(F)(F)F)c3)[nH]2)n1 | 76% |  | EC50 [3]: 5400 nM
O=C(CSCc1ccc(Cl)c(Cl)c1)c1ccc(OCc2ccc([N+](=O)[O-])cc2)cc1 |  | 11.1% | 
O=C(CN1c2ccccc2Sc2ccccc21)NNC(=S)NCc1ccccc1 | 86% | 41.9% | EC50 [4]: 21700 nM; EC50 [3]: 2800 nM
N#CC(/N=C/c1cc(Cl)cc(Cl)c1O)=C(C#N)/N=C/c1cc(Cl)cc(Cl)c1O | 46% |  | 
Oc1c(O)c(CN2CCCCC2)c2ccccc2c1CN1CCCCC1 |  | 2.7% | 
Cc1cc(Oc2nc(NCCSC(C)(C)C)nc(Oc3cc(C)c(Cl)c(C)c3)n2)cc(C)c1Cl |  | 9% | 
O=C(O)c1cn(C2CCCCC2)c2ccccc2c1=O |  | 12% | 
O=S(=O)(CS(=O)(=O)Oc1cc(Cl)cc(Cl)c1)Oc1cc(Cl)cc(Cl)c1 | 48% |  | 
O=S(=O)(c1ccc(Cl)cc1)c1cnn(S(=O)(=O)c2ccc(Cl)cc2Cl)c1-c1ccc(Cl)cc1 | 80% |  | EC50 [3]: 2100 nM

The next lines start with results.

inhibition [1] | Activity [2] | SMILES | further results
60% |  | COc1ccc(-c2cn3cccc(OCc4ccc(Cl)c(Cl)c4)c3n2)cc1 | EC50 [3]: 3100 nM
 | 14.4% | N#Cc1c(SCc2ccccc2)nc2c(c1/C=C\c1ccccc1)CCC2 | 
91% |  | CCCc1nc2c(C)cc(-c3nc4ccccc4n3C)cc2n1Cc1ccc(-c2ccccc2C(=O)O)cc1 [TELMISARTAN] | EC50 [3]: 700 nM
 | 12.8% | Cc1noc(C)c1-c1nc(CS(=O)(=O)Cc2ccc(Cl)cc2)no1 | 
 | 12.3% | O=C(CSc1nnc(SCC(=O)NCCSCc2ccco2)s1)NCCSCc1ccco1 | 
 | 8.4% | Cc1noc(C)c1-c1noc(CSCc2ccc(Cl)cc2)n1 | 
 | 10.1% | Cc1ccc(S(=O)(=O)n2nc(C)c(Sc3nccn3C)c2C)cc1 | 
42% |  | COc1cc2c(cc1OC)C(/C=C1\SC(C(=O)c3cccs3)=NN1c1ccc(C)cc1)=NCC2 | 
 | 7% | Cc1ccc(Sc2c(C(=O)O)cnc3c2c(C)nn3C)cc1 | 
 | 9.8% | Cc1[nH]c2ccccc2c1SCc1nnc(SCc2ccccc2)n1C | 
 | 2.8% | Cc1nc(CSc2nnc(-c3ccc(C(F)(F)F)cc3)n2Cc2ccco2)cs1 | 
 | 8.1% | Cn1ccnc1SCc1nccn1Cc1ccc(Cl)cc1 | 
 | 9.9% | COc1ccc(CCNc2ccc(C(F)(F)F)cc2/N=C/c2cc(Cl)cc(Cl)c2O)cc1OC | 
 | 6% | Cc1ccc(S(=O)(=O)Nc2ccc(Oc3cccnc3)nc2)cc1 | 
